The values below come from PubChem BioAssay.

The source made the active and inactive calls.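 The calls were made as follows, unless noted: active = GFP response above 150% of the DMSO level; inconclusive = fewer than 70 events counted for a yeast strain; inactive = the rest.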

A short description of assay [1]: hit retest on RPL19A-GFP reporter strain – cell-based, S. cerevisiae, flow cytometry, cherry picks, mother/daughter gates, confirmation (AID 2270;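 active = GFP response below 50% of the DMSO control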). The following applies: 3 h, at 10 µM, stronger effect = lower value, 100 = same GFP as DMSO wells. A general note: In flow cytometry, cells or beads pass a laser one at a time.
Assay [2] is described as follows: yeast TOR pathway reporter LAP4-GFP change – cell-based, cherry picks, flow cytometry, mother/daughter gates, confirmation (AID 2271;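 active = GFP response above 150% of the DMSO control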;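 also: ratio of sample to DMSO plate mean so 100% equals DMSO level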). The following applies: S. cerevisiae LAP4-GFP strain, 3 h, at 10 µM, stronger effect = higher value, 100 means same as DMSO control. The gist of the method:
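Material – Alexa Fluor 633-labelled Saccharomyces cerevisiae GFP-fusion strain, single-plex · Incubation – compound exposure 3 h at 30 °C, end-over-end rotation · Measured by – GFP by flow cytometry · Measure – median GFP fluorescence as percent of plate-mean DMSO wells · Control set – positive rapamycin (400 ng/mL), negative DMSO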

Assay [3] in a line: TOR pathway reporter MEP2-GFP, retest of hits – S. cerevisiae, flow cytometry GFP, cherry picks, confirmation (AID 2272;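 active = GFP response above 150% of the DMSO control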;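 also: ratio of well signal to plate DMSO mean so 100% equals DMSO level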). The following applies: S. cerevisiae MEP2-GFP strain, 3 h, at 10 µM, stronger effect = higher value.
Assay [4] can be described thus: yeast AGP1-GFP fluorescence change, single-dose – cell-based, flow cytometry, S. cerevisiae, cherry picks, confirmation (AID 2273).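 Also: median GFP channel fluorescence over the whole cell population gate.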 The following applies: S. cerevisiae AGP1-GFP strain, 3 h, at 10 µM.
Assay [5] can be described thus: TOR pathway CIT2 reporter hit retest – S. cerevisiae, GFP fusion, cherry picks, mother/daughter gates, confirmation (AID 2274). The following applies: S. cerevisiae CIT2-GFP strain, flow cytometry, 3 h, at 10 µM, stronger effect = higher value.
Setting [6] is: measured here: daughter cell gate.
Setting [7] is: measured here: mother cell gate.
The mark [8] stands for this setting: measured here: daughter cell gate response.
[9] abbreviates: measured here: mother cell gate response.

As for `COc1ccccc1-c1nnc(NC(=O)c2ccc(S(=O)(=O)N3CCCC3)cc2)o1`, the GFP response vs DMSO in assay [1] is 102% (inactive); in assay [1] (setting [6]), 101%; in assay [1] (setting [7]), 104%; in assay [3] it was 102% (inactive). Also, the GFP response relative to DMSO in assay [2] was 96.2% (inactive); in assay [2] (setting [8]), 98.7%; in assay [2] (setting [9]) it was 97.2%. Also, the GFP response, % of DMSO in assay [4] was 98% (inactive); in assay [5], 107% (inactive); in assay [5] (setting [6]), 105%; in assay [5] (setting [7]) it was 107%.

Turning to `CCCc1ccc(C(=O)N2CCN(c3ccccc3OCC)CC2)cc1`, the GFP response vs DMSO was 99.1% (inactive) in assay [1], 98.8% in assay [1] (setting [6]), 99.2% in assay [1] (setting [7]) and 97.5% (inactive) in assay [3]. The GFP response relative to DMSO is 95.3% (inactive) in assay [2], 93.6% in assay [2] (setting [8]) and 93.6% in assay [2] (setting [9]). Moreover, the GFP response, % of DMSO in assay [4] is 96.9% (inactive); in assay [5], 96.4% (inactive); in assay [5] (setting [6]), 96.4%; in assay [5] (setting [7]), 94.5%.

In the case of `CS(=O)(=O)N1N=C(c2ccc(Br)cc2)CC1c1ccc2c(c1)OCO2` (stereo unspecified), the GFP response vs DMSO in assay [1] was 102% (inactive); in assay [1] (setting [6]) it was 101%; in assay [1] (setting [7]), 102%; in assay [3], 114% (inactive). Moreover, the GFP response relative to DMSO in assay [2] was 105% (inactive); in assay [2] (setting [8]), 104%; in assay [2] (setting [9]), 104%. The GFP response, % of DMSO in assay [4] was 99.3% (inactive); in assay [5], 109% (inactive); in assay [5] (setting [6]), 111%; in assay [5] (setting [7]) it was 107%.

Turning to `CN(CCCS(=O)(=O)[O-])c1ccc(/C=C/c2ccc3ccccc3[n+]2C)cc1`, the GFP response vs DMSO in assay [1] was 101% (inactive); in assay [1] (setting [6]), 100%; in assay [1] (setting [7]), 101%; in assay [3] it was 111% (inactive). The GFP response relative to DMSO in assay [2] was 102% (inactive); in assay [2] (setting [8]), 102%; in assay [2] (setting [9]), 104%. In addition, the GFP response, % of DMSO was 99.6% (inactive) in assay [4], 106% (inactive) in assay [5], 106% in assay [5] (setting [6]) and 106% in assay [5] (setting [7]).

On to `CC(=O)Oc1ccc(N2C(=O)C3C4C=CC(CO)(O4)C3C2=O)cc1` (stereo unspecified), for which the GFP response vs DMSO in assay [1] was 103% (inactive); in assay [1] (setting [6]), 104%; in assay [1] (setting [7]), 97.8%; in assay [3] it was 107% (inactive). In addition, the GFP response relative to DMSO in assay [2] was 120% (inactive); in assay [2] (setting [8]) it was 120%; in assay [2] (setting [9]) it was 120%. The GFP response, % of DMSO in assay [4] is 101% (inactive); in assay [5], 109% (inactive); in assay [5] (setting [6]), 112%; in assay [5] (setting [7]), 104%.

For the compound `COC(=O)Cn1nc(-c2ccccc2)c2cc(Cl)ccc21`, the GFP response vs DMSO is 101% (inactive) in assay [1], 100% in assay [1] (setting [6]), 101% in assay [1] (setting [7]) and 109% (inactive) in assay [3]. Further, the results for the GFP response relative to DMSO in assay [2], in assay [2] (setting [8]) and in assay [2] (setting [9]) were 104% (inactive), 104% and 104%, respectively. The GFP response, % of DMSO in assay [4] was 102% (inactive); in assay [5], 114% (inactive); in assay [5] (setting [6]), 116%; in assay [5] (setting [7]) it was 112%.

Turning to `O=C(N/N=C/c1ccc(F)cc1)c1ccc(Br)cc1`, the GFP response vs DMSO is 99.6% (inactive) in assay [1], 98.6% in assay [1] (setting [6]), 98% in assay [1] (setting [7]) and 96.8% (inactive) in assay [3]. Further, the GFP response relative to DMSO in assay [2] is 111% (inactive); in assay [2] (setting [8]), 109%; in assay [2] (setting [9]) it was 109%. The GFP response, % of DMSO in assay [4] is 99.6% (inactive); in assay [5], 102% (inactive); in assay [5] (setting [6]), 101%; in assay [5] (setting [7]), 87%.

For `Cc1cc(NCCCN2CCOCC2)n2nc(C)c(-c3ccccc3)c2n1`, the GFP response vs DMSO is 95.8% (inactive) in assay [1], 94.7% in assay [1] (setting [6]), 94.4% in assay [1] (setting [7]) and 99.3% (inactive) in assay [3]. Also, the GFP response relative to DMSO is 100% (inactive) in assay [2], 97.5% in assay [2] (setting [8]) and 100% in assay [2] (setting [9]). Besides, the GFP response, % of DMSO in assay [4] was 100% (inactive); in assay [5] it was 101% (inactive); in assay [5] (setting [6]), 101%; in assay [5] (setting [7]), 100%.

In the case of `COc1ccc(-c2nc(N)n(C(C)=O)n2)cc1`, the GFP response vs DMSO in assay [1] was 103% (inactive); in assay [1] (setting [6]), 102%; in assay [1] (setting [7]), 104%; in assay [3] it was 102% (inactive). Further, the GFP response relative to DMSO was 95% (inactive) in assay [2], 97.2% in assay [2] (setting [8]) and 95.2% in assay [2] (setting [9]). Moreover, the GFP response, % of DMSO was 97.4% (inactive) in assay [4], 110% (inactive) in assay [5], 110% in assay [5] (setting [6]) and 111% in assay [5] (setting [7]).

`O=C1c2cccc3cccc(c23)C(=O)N1c1nccs1`: the GFP response vs DMSO in assay [1] was 103% (inactive); in assay [1] (setting [6]) it was 102%; in assay [1] (setting [7]), 104%; in assay [3], 133% (inactive). Besides, the GFP response relative to DMSO was 116% (inactive) in assay [2], 117% in assay [2] (setting [8]) and 112% in assay [2] (setting [9]). Besides, the GFP response, % of DMSO was 106% (inactive) in assay [4], 130% (inactive) in assay [5], 132% in assay [5] (setting [6]) and 131% in assay [5] (setting [7]).

Consider `COc1ccccc1OCCCc1c(C)n[nH]c1C`, for which the GFP response vs DMSO in assay [1] is 119% (inactive); in assay [1] (setting [6]) it was 89.8%; in assay [1] (setting [7]) it was 115%; in assay [3], 130% (inactive). For the same compound, the GFP response relative to DMSO is 207% (active) in assay [2], 104% in assay [2] (setting [8]) and 205% in assay [2] (setting [9]). In addition, the GFP response, % of DMSO in assay [4] is 76.6% (inactive); in assay [5], 114% (inactive); in assay [5] (setting [6]), 101%; in assay [5] (setting [7]), 101%.

For the compound `Cc1cc(NC(=O)c2ccc3c(c2)OCCO3)ccc1NC(=O)c1cc2ccccc2o1`, the GFP response vs DMSO in assay [1] is 97.6% (inactive); in assay [1] (setting [6]) it was 99.5%; in assay [1] (setting [7]), 96.5%; in assay [3], 103% (inactive). Besides, the figures for the GFP response relative to DMSO in assay [2], in assay [2] (setting [8]) and in assay [2] (setting [9]) were 89.4% (inactive), 89.8% and 91.3%, respectively. For the same compound, the GFP response, % of DMSO in assay [4] was 93.2% (inactive); in assay [5], 95.8% (inactive); in assay [5] (setting [6]) it was 97.6%; in assay [5] (setting [7]) it was 97.1%.

Regarding `O=C1C=CC(=O)N1c1ccc(Sc2ccc([N+](=O)[O-])cc2)cc1`, the GFP response vs DMSO was 74% (inactive) in assay [1], 96.8% in assay [1] (setting [6]), 61.1% in assay [1] (setting [7]) and 125% (inactive) in assay [3]. Besides, the GFP response relative to DMSO was 143% (inactive) in assay [2], 142% in assay [2] (setting [8]) and 124% in assay [2] (setting [9]). In addition, the GFP response, % of DMSO was 106% (inactive) in assay [4], 79.7% (inactive) in assay [5], 90.5% in assay [5] (setting [6]) and 63.8% in assay [5] (setting [7]).

Take `COc1cccc(NC(=O)Nc2ccc3c(c2)nnn3C)c1`: the GFP response vs DMSO in assay [1] was 97.8% (inactive); in assay [1] (setting [6]) it was 98.1%; in assay [1] (setting [7]) it was 96.9%; in assay [3], 100% (inactive). For the same compound, the GFP response relative to DMSO in assay [2] is 103% (inactive); in assay [2] (setting [8]), 102%; in assay [2] (setting [9]) it was 104%. Moreover, the GFP response, % of DMSO in assay [4] was 97.2% (inactive); in assay [5], 101% (inactive); in assay [5] (setting [6]), 103%; in assay [5] (setting [7]), 101%.

As for `O=C(O)CCc1ccc(-c2ccccc2)o1`, the GFP response vs DMSO in assay [1] was 94.4% (inactive); in assay [1] (setting [6]) it was 92.6%; in assay [1] (setting [7]), 96.4%; in assay [3] it was 96.2% (inactive). The GFP response relative to DMSO in assay [2] was 139% (inactive); in assay [2] (setting [8]), 138%; in assay [2] (setting [9]) it was 138%. Further, the GFP response, % of DMSO is 93.1% (inactive) in assay [4], 94% (inactive) in assay [5], 95.4% in assay [5] (setting [6]) and 92.6% in assay [5] (setting [7]).

Consider `COc1cccc(/C=C2\C(=O)N(c3cccc(C)c3)C(=O)c3ccccc32)c1`, for which the GFP response vs DMSO in assay [1] is 96% (inactive); in assay [1] (setting [6]) it was 92%; in assay [1] (setting [7]), 92.8%; in assay [3], 98.8% (inactive). Also, the GFP response relative to DMSO in assay [2] is 168% (active); in assay [2] (setting [8]), 145%; in assay [2] (setting [9]), 180%. For the same compound, the GFP response, % of DMSO is 104% (inactive) in assay [4], 79.7% (inactive) in assay [5], 84.1% in assay [5] (setting [6]) and 71.8% in assay [5] (setting [7]).
